Measurements from ChEMBL document CHEMBL2390920, “8-Benzamidochromen-4-one-2-carboxylic acids: potent and selective agonists for the orphan G protein-coupled receptor GPR35” (J Med Chem, 2013).

Key:
[1] = biological target: T1, G-protein coupled receptor 55 (Homo sapiens, UniProt Q9Y2T6); experiment: Antagonist activity at human GPR55 expressed in CHO cells assessed as inhibition of lysophosphotidylinositol-induced beta-arrestin recruitment at 10 uM preincubated for 30 mins followed by lysophosphotidylinositol induction by beta-galactosidase reporter gene assay relative to control; assay type: functional, cell-based
Outline: (§1)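 Human GPR55 PathHunter CHO cells were preincubated 30 min with compound, then stimulated with LPI (final 1 µM). After 90 min, detection reagent was added and luminescence read 60 min later. Screening was at 10 µM; full concentration-inhibition curves were run for selected compounds to give IC50.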

[2] = biological target: T1, G-protein coupled receptor 55; experiment: Agonist activity at human GPR55 expressed in CHO cells assessed as induction of beta-arrestin recruitment at 10 uM after 90 mins by beta-galactosidase reporter gene assay relative to lysophosphotidylinositol; assay type: functional, cell-based
Outline: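 Human GPR55 PathHunter CHO cells, 20000 cells/well seeded the day before, received test compound at 10 µM (final DMSO ≤1%) for 90 min. Detection reagent was then added and luminescence read after 60 min. Signal was normalized to that of 1 µM LPI.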

[3] = biological target: T2, G-protein coupled receptor 35 (Homo sapiens, UniProt Q9HC97); experiment: Agonist activity at human GPR35b expressed in CHO cells assessed as induction of beta-arrestin recruitment at 10 uM after 90 mins by beta-galactosidase reporter gene assay relative to zaprinast; assay type: cell-based
Outline: (§2)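 CHO β-arrestin-EA parental line transfected with human GPR35b, seeded at 20000 cells/well the day before. Compounds in DMSO were diluted 1:10 in medium or PBS (final DMSO ≤1%). After 90 min of incubation, detection reagent was added and luminescence measured 60 min later. Screening was at 10 µM.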

[4] = biological target: T2, G-protein coupled receptor 35; experiment: Agonist activity at human GPR35b expressed in CHO cells assessed as induction of beta-arrestin recruitment after 90 mins by beta-galactosidase reporter gene assay; assay type: cell-based; outline: as §2
[5] = biological target: G protein-coupled receptor GPR35 (Rattus norvegicus) (UniProt Q33BM1); experiment: Agonist activity at rat GPR35 expressed in CHO cells assessed as induction of beta-arrestin recruitment at 10 uM after 90 mins by beta-galactosidase reporter gene assay relative to zaprinast; assay type: cell-based
Outline: (§3)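 Rat GPR35 expressed by transfecting a parental CHO β-arrestin-EA line; cells seeded at 20000/well the day before. Compounds (final DMSO ≤1%) were incubated 90 min, followed by detection reagent and a luminescence read after 60 min.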

[6] = biological target: G protein-coupled receptor GPR35 (Rattus norvegicus, UniProt Q33BM1); experiment: Agonist activity at rat GPR35 expressed in CHO cells assessed as induction of beta-arrestin recruitment after 90 mins by beta-galactosidase reporter gene assay; assay type: cell-based; outline: as §3
[7] = biological target: G-protein coupled receptor 35 (Mus musculus) (UniProt Q9ES90); experiment: Agonist activity at mouse GPR35 expressed in CHO cells assessed as induction of beta-arrestin recruitment at 10 uM after 90 mins by beta-galactosidase reporter gene assay; assay type: cell-based
Outline: (§4)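 Mouse GPR35 introduced by transfection into a CHO β-arrestin-EA line; 20000 cells/well plated the day prior. After 90 min of compound exposure (final DMSO ≤1%), detection reagent was added and luminescence read after 60 min.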

[8] = biological target: T2, G-protein coupled receptor 35; experiment: Agonist activity at human GPR35 expressed in CHO cells assessed as induction of beta-arrestin recruitment at 10 uM after 90 mins by beta-galactosidase reporter gene assay relative to zaprinast; assay type: cell-based
Outline: (§5)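 PathHunter enzyme-fragment complementation in CHO cells stably expressing β-arrestin-EA and tagged human GPR35, seeded at 20000 cells/well the day before. DMSO dilutions were further diluted 1:10 (final DMSO ≤1%). Cells were incubated 90 min, then detection reagent was added and luminescence read after 60 min.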

[9] = biological target: T2, G-protein coupled receptor 35; experiment: Agonist activity at human GPR35 expressed in CHO cells assessed as induction of beta-arrestin recruitment after 90 mins by beta-galactosidase reporter gene assay; assay type: cell-based; outline: as §5
[10] = biological target: G protein-coupled receptor GPR35 (Rattus norvegicus) (UniProt Q33BM1); experiment: Agonist activity at rat GPR35 expressed in CHO cells assessed as induction of beta-arrestin recruitment at 10 uM after 90 mins by beta-galactosidase reporter gene assay; assay type: cell-based; outline: as §3
[11] = biological target: G-protein coupled receptor 35 (Mus musculus, UniProt Q9ES90); experiment: Agonist activity at mouse GPR35 expressed in CHO cells assessed as induction of beta-arrestin recruitment after 90 mins by beta-galactosidase reporter gene assay; assay type: cell-based; outline: as §4
[12] = biological target: G-protein coupled receptor 35 (Mus musculus) (UniProt Q9ES90); experiment: Agonist activity at mouse GPR35 expressed in CHO cells assessed as induction of beta-arrestin recruitment at 10 uM after 90 mins by beta-galactosidase reporter gene assay relative to zaprinast; assay type: cell-based; outline: as §4
Homo sapiens = species on record: Homo sapiens; experiment: Selectivity ratio of IC50 for human GPR55 to EC50 for human GPR35
[13] = biological target: T1, G-protein coupled receptor 55; experiment: Antagonist activity at human GPR55 expressed in CHO cells assessed as inhibition of lysophosphotidylinositol-induced beta-arrestin recruitment preincubated for 30 mins followed by lysophosphotidylinositol induction by beta-galactosidase reporter gene assay; assay type: functional, cell-based; outline: as §1
[14] = biological target: T2, G-protein coupled receptor 35; experiment: Agonist activity at human GPR35 expressed in CHO cells assessed as induction of beta-arrestin recruitment at 10 uM after 90 mins by beta-galactosidase reporter gene assay; assay type: cell-based; outline: as §5

Chain of G protein-coupled receptor GPR35 (Rattus norvegicus) (Q33BM1 as listed by the source): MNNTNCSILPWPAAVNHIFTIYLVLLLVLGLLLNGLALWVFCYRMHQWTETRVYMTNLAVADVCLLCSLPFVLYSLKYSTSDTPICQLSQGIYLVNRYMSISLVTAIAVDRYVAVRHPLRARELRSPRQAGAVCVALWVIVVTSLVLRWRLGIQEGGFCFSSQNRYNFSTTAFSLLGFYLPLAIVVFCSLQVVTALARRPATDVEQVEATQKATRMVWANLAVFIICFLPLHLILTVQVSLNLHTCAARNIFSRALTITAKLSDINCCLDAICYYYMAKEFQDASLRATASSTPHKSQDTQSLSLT
Chain of G protein-coupled receptor GPR35 (Q33BM1 whole entry): as the sequence (Q33BM1 as listed by the source) above
Chain of G-protein coupled receptor 35 (Mus musculus, UniProt Q9ES90) (Q9ES90 whole entry): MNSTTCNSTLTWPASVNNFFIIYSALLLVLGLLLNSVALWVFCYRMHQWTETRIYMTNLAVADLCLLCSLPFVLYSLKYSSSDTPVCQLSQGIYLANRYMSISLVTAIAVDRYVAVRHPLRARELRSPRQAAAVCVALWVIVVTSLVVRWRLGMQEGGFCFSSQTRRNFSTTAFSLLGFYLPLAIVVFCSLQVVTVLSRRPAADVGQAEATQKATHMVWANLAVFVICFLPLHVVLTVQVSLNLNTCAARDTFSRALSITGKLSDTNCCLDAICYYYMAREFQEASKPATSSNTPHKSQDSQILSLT
Chain of G-protein coupled receptor 35 (Mus musculus) (Q9ES90 whole entry): as above
T1 sequence (Q9Y2T6 whole entry): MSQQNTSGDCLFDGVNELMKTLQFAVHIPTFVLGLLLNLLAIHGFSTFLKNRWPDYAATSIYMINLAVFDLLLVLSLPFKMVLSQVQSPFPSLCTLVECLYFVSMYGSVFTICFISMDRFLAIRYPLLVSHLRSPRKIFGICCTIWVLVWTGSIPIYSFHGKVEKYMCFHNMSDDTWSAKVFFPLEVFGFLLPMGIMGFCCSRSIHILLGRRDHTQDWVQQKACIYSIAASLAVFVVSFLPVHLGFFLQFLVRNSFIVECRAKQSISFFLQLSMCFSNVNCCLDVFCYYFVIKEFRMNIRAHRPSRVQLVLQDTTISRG
T2 sequence (Q9HC97 whole entry): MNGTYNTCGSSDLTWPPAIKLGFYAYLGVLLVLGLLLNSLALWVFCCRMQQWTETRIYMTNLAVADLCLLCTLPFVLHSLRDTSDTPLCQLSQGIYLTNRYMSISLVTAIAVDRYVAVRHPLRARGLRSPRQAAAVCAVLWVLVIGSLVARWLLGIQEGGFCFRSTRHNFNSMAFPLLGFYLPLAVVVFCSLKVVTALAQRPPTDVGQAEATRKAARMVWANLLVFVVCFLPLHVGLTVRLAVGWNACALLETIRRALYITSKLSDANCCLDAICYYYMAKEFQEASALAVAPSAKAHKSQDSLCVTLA

SMILES | inhibition [1] | Activity [2] | Emax [3] | EC50 [4] | Emax [5] | EC50 [6] | Activity [7] | Emax [8] | EC50 [9] | Activity [10] | EC50 [11] | Emax [12] | Ratio IC50/EC50 (Homo sapiens) | IC50 [13] | Activity [14]
O=C1N/C(=N/c2ccccc2F)S/C1=C\c1ccc(C(=O)O)cc1 | – | – | – | – | – | 8000 nM | – | – | – | – | 17000 nM | – | – | – | –
COc1ccc(C(=O)Nc2cc(Br)cc3c(=O)cc(C(=O)O)oc23)cc1OC | 45% | -12% | 101% | 628 nM | 106% | 1300 nM | – | 102% | 425 nM | – | 6400 nM | 73% | – | – | –
Nc1cccc2c(=O)cc(C(=O)O)oc12 | 19% | -11% | – | – | – | – | 4% | – | – | 40% | – | – | – | – | 2%
O=C(O)c1cc(=O)c2cc(F)cc(NC(=O)c3cccc(Cl)c3Cl)c2o1 | 40% | 5% | 104% | 873 nM | 82% | 3130 nM | – | 106% | 382 nM | – | – | – | – | – | –
CCCOc1ccccc1-c1nc2nn[nH]c2c(=O)[nH]1 [ZAPRINAST] | – | – | – | – | – | 61.1 nM | – | – | – | – | 1600 nM | – | – | – | –
CCCOc1ccc(C(=O)Nc2cccc3c(=O)cc(C(=O)O)oc23)cc1 | 21% | 10% | – | – | 80% | 3610 nM | 13% | – | – | – | – | – | – | – | 4%
Cc1cccc(C(=O)Nc2cc(Br)cc3c(=O)cc(C(=O)O)oc23)c1 | 46% | -8% | 111% | 699 nM | 79% | 2080 nM | 27% | 138% | 842 nM | – | – | – | – | – | –
O=C(Nc1cccc2c(=O)cc(C(=O)O)oc12)c1ccc2ccccc2c1 | – | 6% | – | – | – | – | – | 125% | 4670 nM | 46% | 2990 nM | 79% | – | 29100 nM | –
COc1ccccc1C(=O)Nc1cc(Br)cc2c(=O)cc(C(=O)O)oc12 | 44% | 9% | – | – | 73% | 1100 nM | – | 91% | 1660 nM | – | 4950 nM | 71% | – | – | –
O=C(Nc1cccc2c(=O)cc(C(=O)O)oc12)c1ccc2ccccc2n1 | 31% | -6% | – | – | – | – | – | 81% | 1340 nM | 41% | 3590 nM | 65% | – | – | –
O=C(Nc1cccc2c(=O)cc(C(=O)O)oc12)c1ccc(OCC2CC2)cc1 | 24% | -5% | – | – | – | – | 13% | – | – | 48% | – | – | – | – | 10%
O=C(Nc1cccc2c(=O)cc(C(=O)O)oc12)c1ccc(Br)cc1 | 9% | 8% | 113% | 678 nM | – | – | 28% | 122% | 804 nM | 49% | – | – | – | – | –
Nc1cc(Br)cc2c(=O)cc(C(=O)O)oc12 | 17% | 4% | – | – | – | – | 18% | 84% | 12600 nM | 40% | – | – | – | – | –
CCC(=O)Nc1cccc2c(=O)cc(C(=O)O)oc12 | 16% | 15% | – | – | – | – | 12% | 119% | 13400 nM | 30% | – | – | – | – | –

Continued, values first:

inhibition [1] | Activity [2] | Emax [3] | EC50 [4] | Emax [5] | EC50 [6] | Activity [7] | Emax [8] | EC50 [9] | Activity [10] | EC50 [11] | Emax [12] | Ratio IC50/EC50 (Homo sapiens) | IC50 [13] | Activity [14] | SMILES
47% | 16% | 109% | 27.2 nM | 62% | 3250 nM | 29% | 110% | 15.4 nM | – | – | – | – | – | – | O=C(Nc1cc(Br)cc2c(=O)cc(C(=O)O)oc12)c1ccc(Cl)c(Cl)c1
18% | -8% | 110% | 20.5 nM | – | – | 24% | 113% | 17 nM | 46% | – | – | – | – | – | O=C(O)c1cc(=O)c2cc(F)cc(NC(=O)c3ccc(Cl)cc3Cl)c2o1
34% | 7% | 113% | 143 nM | 78% | 1760 nM | 30% | 123% | 112 nM | – | – | – | – | – | – | COc1ccc(C(=O)Nc2cc(F)cc3c(=O)cc(C(=O)O)oc23)cc1
46% | 9% | 118% | 128 nM | 86% | 2050 nM | 34% | 107% | 59.9 nM | – | – | – | – | – | – | O=C(Nc1cc(Br)cc2c(=O)cc(C(=O)O)oc12)c1ccc2c(c1)OCO2
40% | 12% | 130% | 40.5 nM | – | – | 27% | 115% | 25.1 nM | 47% | – | – | – | – | – | O=C(Nc1cc(Br)cc2c(=O)cc(C(=O)O)oc12)c1ccc(Cl)cc1
– | 10% | 129% | 14.7 nM | 81% | 4170 nM | 35% | 120% | 11.1 nM | – | – | – | > 1700 | 21700 nM | – | COc1ccc(C(=O)Nc2cc(Br)cc3c(=O)cc(C(=O)O)oc23)c(Cl)c1
54% | 3% | 136% | 106 nM | 80% | 2650 nM | 37% | 131% | 117 nM | – | – | – | – | – | – | O=C(Nc1cc(F)cc2c(=O)cc(C(=O)O)oc12)c1ccc(Cl)c(Cl)c1
43% | 10% | 116% | 34.6 nM | – | – | 12% | 110% | 16.4 nM | 32% | – | – | – | – | – | O=C(O)c1cc(=O)c2cc(Br)cc(NC(=O)c3ccc(Cl)cc3Cl)c2o1
– | 9% | – | – | 94% | 991 nM | – | 117% | 30.5 nM | – | 4980 nM | 64% | – | 6200 nM | – | COc1ccc(C(=O)Nc2cc(Br)cc3c(=O)cc(C(=O)O)oc23)cn1
– | 4% | – | – | 68% | 1540 nM | 27% | 115% | 144 nM | – | – | – | – | 8920 nM | – | COc1ccc(C(=O)Nc2cc(Br)cc3c(=O)cc(C(=O)O)oc23)nc1
47% | -2% | 125% | 28.6 nM | 86% | 1830 nM | 34% | 110% | 16.8 nM | – | – | – | – | – | – | COc1ccc(C(=O)Nc2cc(Cl)cc3c(=O)cc(C(=O)O)oc23)cc1
-3% | 0% | 115% | 472 nM | 85% | 2160 nM | – | 104% | 346 nM | – | 5030 nM | 66% | – | – | – | COc1ccc(C(=O)Nc2cccc3c(=O)cc(C(=O)O)oc23)cc1
